The record followed here is ChEMBL document CHEMBL1142540, “Novel piperidinylpyrimidine derivatives as inhibitors of HIV-1 LTR activation” (Bioorg Med Chem, 2008).

Data set [1] can be described thus: Inhibition of HIV1 LTR-driven CAT gene expression in PMA-stimulated human JURKAT cells. The class given is cell-based. The following applies: Human immunodeficiency virus 1, Jurkat. The essentials:
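Jurkat cells electroporated (140 V) with HIV-1 LTR-CAT plasmid p469 using DEAE-dextran and cultured 20 h. Cells then stimulated with PMA 10 ng/ml in presence of compound for 24 h at 37 °C, lysed by freeze-thaw.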

The nature of data set [2]: Inhibition of HIV1 LTR-driven CAT gene expression in Tat-stimulated human JURKAT cells. It is filed as cell-based. The following applies: Human immunodeficiency virus 1, Jurkat. The method in brief:
(§1)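 Jurkat cells co-electroporated (140 V) with LTR-CAT p469 plus pSV-Tat using DEAE-dextran, cultured 20 h, then treated with compound alone (no PMA) for 24 h at 37 °C.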

In data set [3] the test system is Jurkat. Briefly: Inhibition of HIV1 LTR-driven CAT gene expression in Tat-stimulated human JURKAT cells at 1 uM. The class given is cell-based. The settings on record: Human immunodeficiency virus 1. The essentials:
as §1

The subject of another data set is PBMC. Briefly: Inhibition of LPS-stimulated TNFalpha production in human PBMC. It is filed as functional, cell-based. The method in brief: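 Human PBMC from healthy donors isolated by Ficoll-Paque, seeded at 1×10^5 cells/well in RPMI 1640 with 10% heat-inactivated FBS and L-glutamine. Stimulated with LPS 0.1 ug/ml final, compound added at the same time (DMSO below 0.1%), 20 h; supernatants collected for TNF-α.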

Data set [4] relates to Jurkat. Briefly: Cytotoxicity against human JURKAT cells. It is filed as cell-based. The essentials:
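Cell number of treated Jurkat cells counted by Coulter counter to assess inhibition of proliferation.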

The nature of data set [5]: Inhibition of Tat-induced HIV1 LTR transactivation in human HeLa cells assessed as CAT expression after 2 days. The class given is cell-based. The settings on record: Human immunodeficiency virus 1, HeLa, 48 h.
Data set [6] can be described thus: Inhibition of HIV1 LTR-driven CAT gene expression in PMA-stimulated HEK293-27-2 cells assessed as […]. The following applies: Human immunodeficiency virus 1.
Data set [7] is described as follows: Inhibition of Tat-induced HIV1 LTR transactivation. Also on record: species or system Human immunodeficiency virus 1. The method in brief:
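Jurkat cells electroporated at 140 V with HIV-1 LTR-CAT plasmid p469 (1 µg) plus pSV-Tat (0.5 µg) and DEAE-dextran, then cultured 20 h at 37 °C. Cells were exposed to compound without PMA for 24 h and lysed. Reported as % inhibition at 5 µM or IC50, single determination.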

Broadly, the IC50 is the point on the concentration scale where inhibition reaches its midpoint. A word on the inhibition: it is the relative decrease from the control value, in per cent. High values mean a response far below the control, low ones a response near the control. `COc1ccc(OC)c(Cc2cc(C3CCN(C(=O)c4ccc5c(c4)OCO5)CC3)nc(N)n2)c1`: the IC50 in data set [1] was 200 nM; in data set [2] it was less than 1000 nM; with PBMC, 7700 nM. The compound further registered an inhibition in the data set with Jurkat [3] of 58%. For the same compound, the Activity entry in the data set on Jurkat [4] was “Non-toxic”.

Take `COc1cc(Cc2cc(C3CCN(C(=O)c4ccc5c(c4)OCO5)CC3)nc(N)n2)cc(OC)c1`: the figures for the IC50 (in data set [1]; in data set [2]; in the data set with PBMC) were 300 nM, less than 1000 nM and 3300 nM, respectively. The compound also displayed an inhibition in the data set on Jurkat [3] of 56%. The Activity result in the data set on Jurkat [4] is listed as “Non-toxic”.

Turning to `Cn1cc(C(=O)O)c(=O)c2cc(F)c(N3CC=C(c4ccccc4)CC3)c(C(F)(F)F)c21` [FLUOROQUINOLINE K37], the IC50 in data set [5] is less than 160 nM.

In the case of `CC(=O)CCCCn1c(=O)c2c(ncn2C)n(C)c1=O` [PENTOXIFYLLINE], the IC50 in data set [6] amounted to 500000 nM.

For `C[S+]([O-])c1ccc(-c2nc(-c3ccc(F)cc3)c(-c3ccncc3)[nH]2)cc1` (stereo not drawn) [SB-203580], in data set [5], the IC50 came to 100 nM.

`O=C1CN=C(c2ccc[nH]2)c2cc(Cl)ccc2N1` came in with an IC50 in data set [7] of 100 nM.

`CSc1ccc(Cc2cc(C3CCN(C(=O)c4ccc5c(c4)OCO5)CC3)nc(N)n2)cc1`: the IC50 in data set [1] is 200 nM; in data set [2], less than 1000 nM. The same compound returned an inhibition with Jurkat [3] of 57%. Besides, the Activity result in the data set with Jurkat [4] is reported as “Non-toxic”.
